# GalR3 antagonist: GalR3 antagonists in HEK293 cells, primary screen, cell-based, fluorescence readout. actives 0.44% (n = 360,000). inhibition, % at 3 µM. AID 651719, 2012. HEK293 GalR3-CNG cAMP membrane potential fluorescence; galR3 body fused to GalR1 C-terminus;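 active = inhibition above the screen-wide average plus 3 SD, cut at about 13% in these data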;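 also: forskolin and galanin both at EC90 stimulate the cells; cAMP rise reported by CNG channel membrane potential dye signal; 0% = forskolin plus galanin with DMSO and 100% = forskolin alone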
# Target sequence (O60755 1-299 limits assumed): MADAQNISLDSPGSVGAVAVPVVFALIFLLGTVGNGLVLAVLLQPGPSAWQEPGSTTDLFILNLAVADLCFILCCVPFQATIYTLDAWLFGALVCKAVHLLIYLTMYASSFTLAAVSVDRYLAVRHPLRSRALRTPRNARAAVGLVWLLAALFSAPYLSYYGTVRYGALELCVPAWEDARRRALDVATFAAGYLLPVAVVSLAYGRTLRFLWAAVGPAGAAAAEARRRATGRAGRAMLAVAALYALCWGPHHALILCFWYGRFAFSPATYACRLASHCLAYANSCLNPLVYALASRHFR
# CHO parental Ca: ATP-evoked calcium signal inhibitors, parental CHO, primary screen, counter-screen for OX1R antagonist project, cell-based, fluorescence, Fluo-8 calcium dye; actives 0.63% (n = 330,000); inhibition, % at 5.6 µM; AID 463079, 2010; parental CHO-K1, ATP-induced calcium, Fluo-8 fluorescence;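 active = inhibition above that plate's mean sample inhibition plus 3 SD, cut at about 26% in these data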;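 also: 0% = ATP-challenged DMSO wells and 100% = DMSO wells without ATP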
#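 Assay system – parental CHO cells · Reagent – ATP stimulus · Detection – intracellular calcium via Fluo-8 no-wash fluorescent dye · Evaluation – percent inhibition of ATP-evoked calcium rise, normalized to controls · Controls – ATP wells versus no-ATP DMSO wells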
# OX1R antag-1: OX1R (HCRTR1) antagonists, primary screen, fluorescence, CHO/OX1R cells, Fluo-8 calcium, orexin A; Fluo-8 calcium fluorescence; inhibition, % at 5 µM; actives 0.43% (n = 330,000);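 active = inhibition above its plate's threshold, mean inhibition of all tested compounds on the plate plus 3 SD, cut at about 37% in these data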;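 also: 0% = orexin A challenge wells and 100% = SB-334867-A antagonist wells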
# GPR7 antagonist: GPR7 receptor antagonists, primary screen, cell-based, fluorescence, single concentration. GPR7-expressing cells, fluorescence antagonist assay. inhibition, % at 4.4 µM. actives 1.1% (n = 290,000). AID 1861, 2009; in the data active = inhibition above about 16%, passing the limit was not always enough;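 also: cells stimulated with the agonist NPW; 0% = agonist with vehicle and 100% = vehicle without agonist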
# Target sequence (P48145 whole entry, looked up): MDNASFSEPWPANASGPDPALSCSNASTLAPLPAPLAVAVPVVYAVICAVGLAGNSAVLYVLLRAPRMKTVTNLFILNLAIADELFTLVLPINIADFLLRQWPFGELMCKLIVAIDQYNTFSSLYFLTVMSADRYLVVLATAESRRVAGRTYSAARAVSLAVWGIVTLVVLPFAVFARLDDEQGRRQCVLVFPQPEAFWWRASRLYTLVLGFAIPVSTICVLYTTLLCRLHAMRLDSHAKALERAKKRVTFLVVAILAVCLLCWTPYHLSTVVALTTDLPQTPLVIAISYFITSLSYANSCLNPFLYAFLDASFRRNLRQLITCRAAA
# OX1R antag-2: antagonists of human orexin 1 receptor (OX1R); Orexin/Hypocretin receptor type 1 (Homo sapiens), O43613; OX1R-expressing cells, FRET antagonist read-out; inhibition, % at 6.6 µM; actives 1.8% (n = 330,000); AID 485270, 2010; in the data active = inhibition mostly above about 38%, no sharp cut-off; inactive = mostly below about 40%;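 also: 0% = agonist challenge alone and 100% = reference antagonist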
# GalR3 conf: GalR3 antagonist hit confirmation, cell-based, fluorescence, triplicate; shares compounds with GalR3 antagonist; actives 59% (n = 1,600); inhibition, % at 3 µM; AID 652245, 2013; HEK293 GalR3 CNG cAMP biosensor, membrane potential fluorescence; galR3 fused to GalR1 carboxy tail; challenged with forskolin and galanin at EC90;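 active = inhibition above the primary screen's cutoff, the mean inhibition of all screened compounds plus 3 SD, cut at about 13% in these data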;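 also: 0% = forskolin plus galanin and 100% = forskolin alone with DMSO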
# CNG parental: nonspecific cAMP agonists in parental HEK-CNG cells, counter-screen for GalR3 antagonist project, cell-based, fluorescence, high throughput; shares compounds with GalR3 antagonist; actives 10% (n = 1,600); AID 652268, 2013; activation, % at 3 µM; HEK293-CNG parental cells, cAMP membrane potential fluorescence; normalised: DMSO wells 0%, forskolin wells 100%; in the data active = activation above about 1.3%
# Numbers without * were called inactive; / = no result shown. Compounds with a hit are over-represented: about 3.1% of the library has one in this group of screens.
SMILES,GalR3 antagonist,CHO parental Ca,OX1R antag-1,GPR7 antagonist,OX1R antag-2,GalR3 conf,CNG parental
C[C@H](NC(=O)c1ccccc1)C(=O)OCC(=O)Nc1ccc(Cl)cn1,-1,/,/,/,/,/,/
COc1cccc(OCCn2cc(C(C)=O)c3ccccc32)c1,27*,32*,1,21,20,21*,0
Cc1cc(C)cc(NC(=O)c2ccc(CSc3nnc(C)s3)cc2)c1,-3,-3,-1,10,8,/,/
COc1ccc(CN2C(=O)c3ccccc3C2c2nnnn2C(C)C)cc1OC (stereo not drawn),-4,/,/,/,/,/,/
CC(=O)OC[C@]12CC[C@H]3[C@@](C)(CC[C@H]4C(C)(C)CCC[C@]34C)[C@@H]1CC(C1=CC(=O)OC1O)O2 (stereo partly drawn),30*,/,/,/,/,44*,1.8*
C[C@@H]1ON(C)[C@H]2C[C@H]3c4cc(Br)ccc4CCN3C[C@@H]12,-8,/,/,/,/,/,/
O=C(NC1CCCc2c1cnn2-c1ccc(F)cc1F)c1ccccn1 (stereo not drawn),-5,-8,-10,0,11,/,/
COc1ccc(C#Cc2cnc3c(c2)C(=O)N([C@@H](C)CO)C[C@@H](C)[C@@H](CN(C)CC2CCOCC2)O3)cc1,-7,/,/,/,/,/,/
COc1ccc(N(C(=O)c2snc(C(N)=O)c2N)C(C(=O)NC2CCCC2)c2ccco2)cc1 (stereo not drawn),18*,-15,-37,-10,10,0,0
Fc1ccc(NC(=S)N2CCCN(c3ccc(C(F)(F)F)cn3)CC2)c(F)c1,110*,22,57*,10,16,107*,-1
COC(=O)CNC(=O)COC(=O)/C=C/c1cccs1,-3,-10,-1,0,17,/,/
CCC(=O)Nc1cccc(-c2cn3cccc(C)c3n2)c1,13*,-11,-19,-9,16,-1,0
Cc1ccc(C2C(C(=O)c3cccs3)=C(O)C(=O)N2c2nnc(C)s2)cc1 (stereo not drawn),13*,2,9,8,1,18*,0
CCCOc1ccc(CSc2nc3ccccc3[nH]2)cc1,86*,48*,18,4,27,108*,-1
CC1(C)CC(N2CCCC2)=CC(=[N+]2CCCCC2)C1,37*,2,4,-3,2,6,0
CCC[C@@H]1C=C(C(=O)OCC)[C@H](c2ccccc2)N1S(=O)(=O)c1ccc(C)cc1,-7,/,/,/,/,/,/
O=C(NCc1ccccc1)c1cc[n+](CC(=O)c2cccs2)cc1,13*,5,-16,1,21,-1,0
CC(C)c1ccc(C(=O)NC(=S)NCc2cccnc2)cc1,-6,-7,-10,-7,23,/,/
Cc1cc(C(=O)CSc2nnc(-c3ccccc3)o2)c(C)n1CC1COc2ccccc2O1 (stereo not drawn),5,-17,-27,1,18,/,/
Cc1[nH]nc2c1C(c1ccc3c(c1)OCO3)N(Cc1ccccc1)C2=O (stereo not drawn),-6,/,/,/,/,/,/
C#CCNC(=O)C[C@@H]1C[C@@]2(C(=O)OCC)CCCC=C2N(CCC2=CCCCC2)C1=O,-5,/,/,/,/,/,/
COc1ccc(-c2nc(C#N)c(NCc3ccc(C)cc3)o2)cc1OC,23*,-29,-24,-18,12,20*,0
CCc1cc(C(=O)NC2CCCc3c2cnn3-c2cccc(C)c2C)n(C)n1 (stereo not drawn),99*,62*,38,-2,60*,102*,0
COc1ccc(C(=O)N2CCCC(N3CCN(c4ccccc4OC)CC3)C2)c(OC)n1 (stereo not drawn),/,-27,-18,-2,11,3,0
Oc1c(Br)cc(Br)cc1C=NCc1ccc(F)cc1,34*,-8,-7,-7,-29,5,0
SMILES,GalR3 antagonist,CHO parental Ca,OX1R antag-1,GPR7 antagonist,OX1R antag-2,GalR3 conf,CNG parental
CN(c1ccc([N+](=O)[O-])cc1)c1cc2c(c3c1ccn3C)C1CCC2C1 (stereo not drawn),0,/,/,/,/,/,/
O=C(CSc1nnc(-c2ccco2)c(-c2ccco2)n1)c1ccccc1,13*,-16,4,-8,16,2,0
COc1cccc(-c2cnc(C(O)c3cccc(F)c3)[nH]2)c1 (stereo not drawn),-6,/,/,/,/,/,/
OCC1OC(Nc2ccccc2C=NO)C(O)C1O (stereo not drawn),0,/,/,/,/,/,/
COc1ccc(C(=O)C(CN2CCOCC2)c2ccccc2)cc1F (stereo not drawn),28*,/,/,35*,/,1,0
CN1CCN(C(=O)c2cc3c(c(-c4cccc(-c5cc6ccccc6o5)c4)n2)[C@H](CCO)N(S(=O)C(C)(C)C)C3)CC1 (stereo partly drawn),-6,/,/,/,/,/,/
Cc1cccc(-n2c(Cn3nc(C)c([N+](=O)[O-])c3C)n[nH]c2=S)c1,17*,-1,-5,6,8,5,0
C#Cc1ccc(NC(=O)C2(C)CCN2C(=O)Cc2ccc(C(C)(C)C)cc2)cc1 (stereo not drawn),27*,/,/,/,/,94*,0
CCC/C=C/c1ccc(CN2C(CC(C)C)C(=O)N(Cc3cn(Cc4ccco4)nn3)CCS2(=O)=O)cc1 (stereo not drawn),-6,/,/,/,/,/,/
CC(C)(CO)NCc1cccc(OCc2ccc(Cl)cc2)c1,-7,-11,-11,7,2,/,/
COc1ccccc1CCNC(=O)C(=O)NCC1OCCN1S(=O)(=O)c1ccc2c(c1)OCCO2 (stereo not drawn),14*,-3,-2,-8,31,7,0
CCOC(=O)C1=C(C)NC2=C(C(=O)CC(C)(C)C2)C1c1ccc(O)c(OCC)c1 (stereo not drawn),22*,0,-10,-7,11,29*,0
COc1ccc(-n2c(C)cc(C(=O)COC(=O)Cn3cnc4ccccc43)c2C)cc1,100*,34*,18,0,32,89*,0
Cc1cc2c(cc1C)-c1nnnn1C(N1CCC(Cc3ccccc3)CC1)C(=O)N2 (stereo not drawn),-1,/,/,/,/,/,/
